Measured values from ChEMBL document CHEMBL5674890, “Selective inhibition of CBP/p300 HAT by A-485 results in suppression of lipogenesis and hepatic gluconeogenesis” (Cell Death Dis, 2020).
Active and inactive are the calls of the source. No cut-off for these calls is given here.

What was measured:
[1] = test system: Mus musculus; test: Anti-obesity activity in C57BL/6 mouse supplemented with high fat diet assessed as decrease in total fat mass at 20 mg/kg/day, ip administered for 1 week; assay type: functional, organism-based; settings: time 1.0 weeks
In short: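 Male C57BL/6 mice fed high-fat diet for 14 weeks from 5 weeks of age, then ip 20 mg·kg−1·day−1 for 7 days. Body weight, EchoMRI lean/fat mass, and random or 16 h-fasted blood glucose recorded, as the line states.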

[2] = test system: Mus musculus; test: Anti-obesity activity in C57BL/6 mouse supplemented with high fat diet assessed as improvement in glucose tolerance at 20 mg/kg/day, ip administered for 1 week measured by intraperitoneal glucose tolerance test; assay type: functional, organism-based; settings: time 1.0 weeks
In short: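 High-fat diet mice (male C57BL/6, 14 weeks on HFD from 5 weeks of age), ip 20 mg·kg−1·day−1 for 7 days. 16 h fast, then glucose 2 g/kg body weight ip; blood glucose tracked during the test.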

[3] = test system: Mus musculus; test: Inhibition of lipogenesis in C57BL/6 mouse supplemented with high-fat diet assessed as decrease in DGAT2 mRNA expression at 20 mg/kg/day, ip administered for 1 week measured by RT-qPCR assay; assay type: functional, organism-based; settings: time 1.0 weeks
In short: (§1)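 Male C57BL/6 mice were fed high-fat diet for 14 weeks from 5 weeks of age, then injected ip with 20 mg·kg−1·day−1 for 7 days or given vehicle. Epididymal and inguinal WAT were weighed, examined by H&E, and analysed. Transcripts were measured by Trizol/SYBR Green RT-qPCR; proteins by western blot. n = 5–9; mean ± SEM.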

[4] = test system: Mus musculus; test: Inhibition of lipogenesis in C57BL/6 mouse supplemented with high-fat diet assessed as decrease in SREBP-1c mRNA expression at 20 mg/kg/day, ip administered for 1 week measured by RT-qPCR assay; assay type: functional, organism-based; settings: time 1.0 weeks; in short: as §1
[5] = test system: Mus musculus; test: Inhibition of lipogenesis in C57BL/6 mouse supplemented with normal chow diet assessed as decrease in ChREBP mRNA expression at 20 mg/kg/day, ip administered for 1 week measured by RT-qPCR assay; assay type: functional, organism-based; settings: time 1.0 weeks
In short: (§2)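 Eight-week-old male C57BL/6 mice on normal chow were given 20 mg·kg−1·day−1 ip daily for 7 days or vehicle. Epididymal WAT was collected. Lipogenic, adipogenic and fatty-acid-oxidation transcripts were quantified by Trizol extraction and SYBR Green RT-qPCR. FAS, ACC, PPARγ and C/EBPα protein were assessed by western blot. n = 5–9; mean ± SEM.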

[6] = test system: Mus musculus; test: Inhibition of lipogenesis in C57BL/6 mouse supplemented with normal chow diet assessed as decrease in SREBP-1c mRNA expression at 20 mg/kg/day, ip administered for 1 week measured by RT-qPCR assay; assay type: functional, organism-based; settings: time 1.0 weeks; in short: as §2
[7] = test system: Mus musculus; test: Inhibition of lipogenesis in C57BL/6 mouse supplemented with normal chow diet assessed as effect on ACADVL mRNA expression at 20 mg/kg/day, ip administered for 1 week measured by RT-qPCR assay; assay type: functional, organism-based; settings: time 1.0 weeks; in short: as §2
[8] = test system: Mus musculus; test: Inhibition of lipogenesis in C57BL/6 mouse supplemented with normal chow diet assessed as decrease in C/EBPalpha mRNA expression at 20 mg/kg/day, ip administered for 1 week measured measured by RT-qPCR assay; assay type: functional, organism-based; settings: time 1.0 weeks; in short: as §2
[9] = test system: Mus musculus; test: Inhibition of lipogenesis in C57BL/6 mouse supplemented with high-fat diet assessed as decrease in C/EBPalpha protein expression at 20 mg/kg/day, ip administered for 1 week measured measured by western blot analysis; assay type: functional, organism-based; settings: time 1.0 weeks; in short: as §1
[10] = test system: Mus musculus; test: Inhibition of lipogenesis in C57BL/6 mouse supplemented with normal chow diet assessed as decrease in PPARgamma protein expression at 20 mg/kg/day, ip administered for 1 week measured measured by western blot analysis; assay type: functional, organism-based; settings: time 1.0 weeks; in short: as §2
[11] = test system: Adipocyte; test: Inhibition of lipogenesis in mouse adipocytes isolated stromal vascular cells assessed as decrease in FAS protein expression measured after 24 hrs by western blot analysis; assay type: functional, cell-based
[12] = test system: Adipocyte; test: Inhibition of lipogenesis in mouse adipocytes isolated stromal vascular cells assessed as decrease in LPL mRNA expression measured after 24 hrs by RT-qPCR assay; assay type: functional, cell-based
In short: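 Stromal vascular cells from inguinal WAT of C57BL/6 mice, grown in DMEM/F12 + 10% FBS at 37 °C, 10% CO2. At confluence, induced 48 h with 5 μg/ml insulin, 1 μM dexamethasone, 0.5 mM isobutylmethylxanthine, then 6 days in 5 μg/ml insulin; fully differentiated day 8. Mature adipocytes exposed to inhibitor 24 h. Total RNA by Trizol, SYBR Green RT-qPCR; protein by western blot.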

[13] = test system: Hepatocyte; test: Inhibition of lipogenesis in mouse primary hepatocytes assessed as decrease in HMGCS1 mRNA expression at 3 uM in presence of 100 nM insulin and 5 to 25 mM glucose measured after 18 hrs by RT-qPCR assay; assay type: functional, cell-based
In short: (§3)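 Primary hepatocytes isolated from C57BL/6 mice by two-step perfusion. Cells incubated 18 h with 3 μM inhibitor, with 0 or 100 nM insulin and 5 or 25 mM glucose. Transcripts quantified by SYBR Green RT-qPCR after Trizol RNA extraction; proteins by western blot of lysates. Mean ± SEM.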

[14] = test system: Hepatocyte; test: Inhibition of lipogenesis in mouse primary hepatocytes assessed as increase in ACO mRNA expression at 3 uM in presence of 100 nM insulin and 5 to 25 mM glucose measured after 18 hrs by RT-qPCR assay; assay type: functional, cell-based; in short: as §3
[15] = test system: Hepatocyte; test: Inhibition of glucogenesis in mouse primary hepatocytes stimulated with 100 uM 8-Br-cAMP assessed as decrease in G6Pc mRNA expression at 3 uM in combination with 2 mM metformin measured by RT-qPCR assay; assay type: functional, cell-based
In short: (§4)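 Primary mouse hepatocytes given 3 μM compound with 2 mM metformin in the presence of 100 μM 8-Br-cAMP. Gluconeogenic gene mRNA measured by SYBR Green RT-qPCR. Mean ± SEM, three independent experiments.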

[16] = test system: Hepatocyte; test: Inhibition of glucogenesis in mouse primary hepatocytes stimulated with 100 uM 8-Br-cAMP assessed as decrease in FBP mRNA expression at 3 uM in combination with 2 mM metformin measured by RT-qPCR assay; assay type: functional, cell-based; in short: as §4
[17] = test system: Hepatocyte; test: Inhibition of glucogenesis in mouse primary hepatocytes stimulated with 100 uM 8-Br-cAMP assessed as effect on PGC1alpha mRNA expression at 3 uM measured after 8 hrs by RT-qPCR assay; assay type: functional, cell-based
In short: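 Primary mouse hepatocytes treated with 3 μM compound and 100 μM 8-Br-cAMP for 8 h. Trizol RNA, SYBR Green RT-qPCR of the named transcript. Mean ± SEM, three independent experiments.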

[18] = species on record: Mus musculus; test: Inhibition of glucogenesis in mouse assessed as decrease in hepatic FOXO1 protein expression measured by western blot analysis; assay type: functional, organism-based
In short: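 Livers from vehicle- or treated mice (ip 20 mg·kg−1·day−1 for 7 days) homogenized in lysis buffer; FOXO1 and C/EBPα analysed by western blot.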

[19] = target: T1, CREB-binding protein/Histone acetyltransferase p300 (Homo sapiens) (UniProt Q09472+Q92793); test: Inhibition of CBP/p300 in mouse primary hepatocytes stimulated with 100 uM 8-Br-cAMP assessed as decrease in FOXO1 abundance in cytoplasm at 3 uM; assay type: cell-based; settings: Primary hepatocyte
T1 sequence (Q09472 whole entry, looked up): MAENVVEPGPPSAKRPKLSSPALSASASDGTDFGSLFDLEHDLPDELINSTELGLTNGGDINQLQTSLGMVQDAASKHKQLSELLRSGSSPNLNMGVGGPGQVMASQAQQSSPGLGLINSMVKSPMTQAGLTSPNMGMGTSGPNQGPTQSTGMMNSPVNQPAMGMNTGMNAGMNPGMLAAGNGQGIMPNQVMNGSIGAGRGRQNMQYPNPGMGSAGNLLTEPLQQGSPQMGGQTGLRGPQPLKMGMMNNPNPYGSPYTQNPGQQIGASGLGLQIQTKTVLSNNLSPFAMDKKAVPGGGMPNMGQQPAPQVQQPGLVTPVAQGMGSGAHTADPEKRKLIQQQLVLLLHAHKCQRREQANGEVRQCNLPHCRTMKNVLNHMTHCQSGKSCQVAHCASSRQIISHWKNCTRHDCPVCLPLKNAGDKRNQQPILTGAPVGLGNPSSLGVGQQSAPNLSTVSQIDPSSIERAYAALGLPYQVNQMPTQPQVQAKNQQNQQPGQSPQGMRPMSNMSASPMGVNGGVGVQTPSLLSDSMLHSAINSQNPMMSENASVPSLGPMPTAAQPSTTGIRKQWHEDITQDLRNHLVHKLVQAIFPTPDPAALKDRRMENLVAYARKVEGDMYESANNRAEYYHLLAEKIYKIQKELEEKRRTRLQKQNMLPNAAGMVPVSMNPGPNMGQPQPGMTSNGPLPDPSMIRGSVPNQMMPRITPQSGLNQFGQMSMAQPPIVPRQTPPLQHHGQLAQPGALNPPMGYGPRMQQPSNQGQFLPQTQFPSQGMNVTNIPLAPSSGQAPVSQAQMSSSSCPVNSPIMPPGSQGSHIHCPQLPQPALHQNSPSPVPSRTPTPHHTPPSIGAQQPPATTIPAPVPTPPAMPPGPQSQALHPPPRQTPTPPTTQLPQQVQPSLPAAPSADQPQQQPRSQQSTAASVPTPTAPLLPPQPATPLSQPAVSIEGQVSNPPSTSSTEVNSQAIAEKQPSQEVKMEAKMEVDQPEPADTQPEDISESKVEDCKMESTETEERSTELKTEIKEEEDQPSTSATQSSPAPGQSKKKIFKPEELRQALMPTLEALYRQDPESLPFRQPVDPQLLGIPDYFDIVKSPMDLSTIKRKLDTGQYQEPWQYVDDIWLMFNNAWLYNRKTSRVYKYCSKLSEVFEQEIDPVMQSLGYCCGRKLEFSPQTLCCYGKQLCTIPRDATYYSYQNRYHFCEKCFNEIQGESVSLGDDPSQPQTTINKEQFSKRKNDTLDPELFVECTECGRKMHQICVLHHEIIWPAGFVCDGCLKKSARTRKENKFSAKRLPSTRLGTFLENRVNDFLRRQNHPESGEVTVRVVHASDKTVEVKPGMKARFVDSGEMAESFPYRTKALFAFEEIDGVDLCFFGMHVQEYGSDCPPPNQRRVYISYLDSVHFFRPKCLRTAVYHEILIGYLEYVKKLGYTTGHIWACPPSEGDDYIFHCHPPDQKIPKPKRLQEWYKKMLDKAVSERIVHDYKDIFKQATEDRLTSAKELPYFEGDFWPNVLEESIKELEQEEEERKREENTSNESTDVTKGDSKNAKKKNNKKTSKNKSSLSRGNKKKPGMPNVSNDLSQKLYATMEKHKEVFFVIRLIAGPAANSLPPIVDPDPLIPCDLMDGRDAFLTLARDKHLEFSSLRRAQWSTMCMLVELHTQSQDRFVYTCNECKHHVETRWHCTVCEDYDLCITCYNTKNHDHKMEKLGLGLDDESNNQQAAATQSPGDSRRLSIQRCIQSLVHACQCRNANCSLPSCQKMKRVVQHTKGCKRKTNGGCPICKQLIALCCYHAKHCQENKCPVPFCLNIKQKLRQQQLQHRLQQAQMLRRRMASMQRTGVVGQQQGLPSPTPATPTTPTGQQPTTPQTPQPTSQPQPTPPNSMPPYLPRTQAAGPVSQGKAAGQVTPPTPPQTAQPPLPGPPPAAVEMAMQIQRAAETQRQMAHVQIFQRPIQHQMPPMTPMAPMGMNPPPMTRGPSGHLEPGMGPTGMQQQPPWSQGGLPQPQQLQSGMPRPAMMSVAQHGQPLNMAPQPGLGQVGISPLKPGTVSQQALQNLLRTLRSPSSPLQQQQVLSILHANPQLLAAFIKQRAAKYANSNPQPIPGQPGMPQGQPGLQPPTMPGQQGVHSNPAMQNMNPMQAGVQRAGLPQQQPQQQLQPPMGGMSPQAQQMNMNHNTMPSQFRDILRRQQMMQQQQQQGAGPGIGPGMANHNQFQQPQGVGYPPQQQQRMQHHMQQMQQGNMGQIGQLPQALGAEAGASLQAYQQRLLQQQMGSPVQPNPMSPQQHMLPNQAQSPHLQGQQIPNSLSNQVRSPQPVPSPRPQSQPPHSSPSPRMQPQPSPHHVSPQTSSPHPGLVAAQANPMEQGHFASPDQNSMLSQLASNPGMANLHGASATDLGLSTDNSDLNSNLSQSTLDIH
T1 sequence (Q92793 whole entry, looked up): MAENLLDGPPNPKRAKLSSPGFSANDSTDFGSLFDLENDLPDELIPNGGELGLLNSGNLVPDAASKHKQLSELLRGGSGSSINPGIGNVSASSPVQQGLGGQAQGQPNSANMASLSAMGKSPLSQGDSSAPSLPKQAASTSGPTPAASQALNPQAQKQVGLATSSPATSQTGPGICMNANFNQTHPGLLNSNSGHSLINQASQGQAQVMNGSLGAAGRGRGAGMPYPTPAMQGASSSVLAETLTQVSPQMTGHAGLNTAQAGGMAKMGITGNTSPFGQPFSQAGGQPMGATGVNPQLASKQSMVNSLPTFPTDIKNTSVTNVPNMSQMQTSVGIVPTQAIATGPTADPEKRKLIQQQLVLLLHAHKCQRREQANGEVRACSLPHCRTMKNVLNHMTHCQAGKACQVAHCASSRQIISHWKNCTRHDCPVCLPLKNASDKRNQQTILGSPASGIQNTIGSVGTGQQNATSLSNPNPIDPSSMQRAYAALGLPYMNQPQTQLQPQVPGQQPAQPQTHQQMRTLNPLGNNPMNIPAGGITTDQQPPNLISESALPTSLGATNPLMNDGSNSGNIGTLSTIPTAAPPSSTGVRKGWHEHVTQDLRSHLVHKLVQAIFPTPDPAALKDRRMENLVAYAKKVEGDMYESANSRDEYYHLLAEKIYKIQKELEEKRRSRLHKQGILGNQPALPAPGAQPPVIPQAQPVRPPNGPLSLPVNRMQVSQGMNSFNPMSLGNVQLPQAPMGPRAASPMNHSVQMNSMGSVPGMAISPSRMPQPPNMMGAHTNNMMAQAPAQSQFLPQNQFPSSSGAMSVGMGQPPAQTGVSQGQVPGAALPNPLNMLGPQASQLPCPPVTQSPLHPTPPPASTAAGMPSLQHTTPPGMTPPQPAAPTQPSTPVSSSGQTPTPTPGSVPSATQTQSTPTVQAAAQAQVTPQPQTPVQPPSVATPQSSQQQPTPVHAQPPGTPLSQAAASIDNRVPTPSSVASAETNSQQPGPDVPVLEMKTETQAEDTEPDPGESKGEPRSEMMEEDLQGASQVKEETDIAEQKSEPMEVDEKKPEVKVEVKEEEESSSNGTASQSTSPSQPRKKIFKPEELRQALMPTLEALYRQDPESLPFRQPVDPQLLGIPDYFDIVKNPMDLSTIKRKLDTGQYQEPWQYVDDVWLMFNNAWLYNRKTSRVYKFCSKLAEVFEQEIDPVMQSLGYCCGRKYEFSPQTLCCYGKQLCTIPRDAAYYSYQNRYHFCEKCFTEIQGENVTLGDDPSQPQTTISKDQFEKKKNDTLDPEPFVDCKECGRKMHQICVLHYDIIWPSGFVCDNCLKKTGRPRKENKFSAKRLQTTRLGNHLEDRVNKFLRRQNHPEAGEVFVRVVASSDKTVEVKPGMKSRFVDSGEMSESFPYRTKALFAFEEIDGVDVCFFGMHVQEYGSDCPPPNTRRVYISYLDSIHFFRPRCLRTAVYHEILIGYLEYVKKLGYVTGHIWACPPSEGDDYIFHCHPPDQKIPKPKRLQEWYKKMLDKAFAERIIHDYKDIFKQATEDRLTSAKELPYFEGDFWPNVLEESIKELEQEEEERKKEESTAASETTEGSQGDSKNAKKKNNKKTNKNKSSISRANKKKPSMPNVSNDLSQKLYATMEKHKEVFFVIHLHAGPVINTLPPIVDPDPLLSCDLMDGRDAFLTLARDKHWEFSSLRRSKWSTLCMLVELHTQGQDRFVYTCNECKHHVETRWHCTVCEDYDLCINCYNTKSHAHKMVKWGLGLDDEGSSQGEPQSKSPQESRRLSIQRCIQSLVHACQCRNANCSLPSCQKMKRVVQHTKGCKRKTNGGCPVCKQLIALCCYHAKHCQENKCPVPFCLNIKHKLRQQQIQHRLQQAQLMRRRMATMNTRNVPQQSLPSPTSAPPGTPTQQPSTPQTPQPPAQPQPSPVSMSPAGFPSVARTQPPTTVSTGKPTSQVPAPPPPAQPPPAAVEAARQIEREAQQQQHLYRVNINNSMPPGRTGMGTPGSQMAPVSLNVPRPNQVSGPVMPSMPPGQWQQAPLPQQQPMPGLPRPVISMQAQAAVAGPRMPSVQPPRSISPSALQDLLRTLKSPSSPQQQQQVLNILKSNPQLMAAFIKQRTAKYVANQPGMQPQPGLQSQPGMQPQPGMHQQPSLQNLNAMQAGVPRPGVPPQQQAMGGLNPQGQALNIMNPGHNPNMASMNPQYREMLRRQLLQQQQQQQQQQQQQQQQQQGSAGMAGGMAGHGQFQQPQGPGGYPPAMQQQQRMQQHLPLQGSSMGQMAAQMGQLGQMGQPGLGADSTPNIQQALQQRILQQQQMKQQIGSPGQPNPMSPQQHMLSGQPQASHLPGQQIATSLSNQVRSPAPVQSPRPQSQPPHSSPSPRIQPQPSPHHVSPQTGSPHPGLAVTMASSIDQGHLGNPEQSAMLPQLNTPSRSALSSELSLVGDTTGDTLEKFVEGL
In short: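 Primary mouse hepatocytes treated with 3 μM compound and 100 μM 8-Br-cAMP. Nuclear and cytoplasmic fractions separated with a commercial kit; FOXO1 detected by western blot.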

[20] = target: T1, CREB-binding protein/Histone acetyltransferase p300 (Homo sapiens); test: Inhibition of CBP/p300 in mouse primary hepatocytes stimulated with 100 uM 8-Br-cAMP assessed as effect on COP1 protein expression at 3 uM measured after 12 hrs by western blot analysis; assay type: cell-based; settings: Primary hepatocyte

Structure (SMILES): CNC(=O)Nc1ccc2c(c1)CCS21OC(=O)N(CC(=O)N(Cc2ccc(F)cc2)[C@@H](C)C(F)(F)F)C1=O (stereo not given in full)
- Activity [1]: Active
- Activity [2]: Active
- inhibition [3]: Active
- inhibition [4]: Active
- inhibition [5]: Active
- inhibition [6]: Active
- inhibition [7]: inactive
- inhibition [8]: Active
- inhibition [9]: Active
- inhibition [10]: Active
- inhibition [11]: Active
- inhibition [12]: Active
- inhibition [13]: Active
- inhibition [14]: Active
- inhibition [15]: Active
- inhibition [16]: Active
- inhibition [17]: inactive
- inhibition [18]: Active
- inhibition [19]: Active
- inhibition [20]: inactive
